Assay results collected from several papers.
Lines come from different studies, so protocols differ.
CDK16: Cyclin-dependent kinase 16 (CDK16, Homo sapiens, UniProt Q00536)
CDK16 with cyclin Y: Cyclin-dependent kinase 16, with cyclin Y (CDK16, Homo sapiens, UniProt Q00536)

| SMILES | target | test | conditions | endpoint | value |
| --- | --- | --- | --- | --- | --- |
| COc1ccc2[nH]c3c4[nH]c5ccc(OC)cc5c4c4c(c3c2c1)C(=O)NC4=O | CDK16 | binding | 1 µM | remaining binding | 99% |
| Cc1cc(O)c(-c2ccc([C@@H](C)CN(C)C)cc2)c2c1[nH]c(=O)c1sccc12 | CDK16 | enzyme activity, inhibitor | 0.1 µM | inhibition | -12.9% |
| CC(C)S(=O)(=O)c1ccc2nccc(Nc3ccc4sc(C5CCCC5)nc4c3)c2c1 | CDK16 with cyclin Y | enzyme activity, inhibitor | 1 µM | activity vs control | 106% |
| Cc1ccc(NC(=O)c2ccnc(C(F)(F)F)c2)cc1-c1cc(OCCO)nc(N2CCOCC2)c1 | CDK16 | binding | 1 µM | remaining binding | 100% |
| N#Cc1ccc(NC(=O)Nc2ccccc2)cc1 | CDK16 | cell-free assay, competition with immobilised ligand | 25 µM | remaining binding | 68% |
| C=CC(=O)N1CCC[C@@H](n2nc(-c3ccc(Oc4ccccc4)cc3)c3c(N)ncnc32)C1 | CDK16 | enzyme activity, inhibitor | 1 µM | inhibition | 10% |
| CCCCC(=O)Nc1ccc(-c2ccc3ncn(CCC)c(=O)c3c2)cn1 | CDK16 | binding, competition with immobilised ligand | 0.5 µM | remaining binding | 90% |
| CO[C@@H]1[C@H](N(C)C(=O)c2ccccc2)C[C@H]2O[C@]1(C)n1c3ccccc3c3c4c(c5c6ccccc6n2c5c31)C(=O)NC4 | CDK16 | enzyme activity, inhibitor | 1 µM | inhibition | 5% |
| COc1ccc2oc(-c3ccc4nc(N)oc4c3)c/c(=N\c3ccccc3NC(=O)CCN)c2c1 | CDK16 with cyclin Y | binding | 1 µM | remaining binding | 107% |
